# Laboratory results taken from ChEMBL document CHEMBL1137566 (J Med Chem, 2007).
# Experiments:
# Coagulation factor X [1] = molecular target: Coagulation factor X (Homo sapiens, UniProt P00742); assay: Binding affinity to human F10a
# Prothrombin = Prothrombin (Homo sapiens, UniProt P00734); assay: Inhibition of human thrombin
# Trypsin = Trypsin (Homo sapiens, UniProt P07477+P07478+P35030); assay: Inhibition of human trypsin; type: protein assay
# [2] = Apparent permeability across Caco-2 cells; type: ADME, cell-based; conditions: human
# [3] = Volume of distribution at steady state in dog at 0.4 mg/kg, iv and 0.2 mg/kg, po; type: ADME, organism-based, Canis lupus familiaris; conditions: in vivo, read-out: Vdss
# How it was run: (§1)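 Dog pharmacokinetics from cassette (N-in-one) dosing of compounds as TFA salts: 0.4 mg/kg iv and 0.2 mg/kg po, n = 2 animals.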
# [4] = Clearance in dog at 0.4 mg/kg, iv and 0.2 mg/kg, po; type: ADME, organism-based, Canis lupus familiaris; conditions: in vivo; how it was run: as §1
# [5] = (§2) Oral bioavailability in dog at 0.2 mg/kg, po; type: ADME, organism-based, Canis lupus familiaris; conditions: in vivo; how it was run: as §1
# [6] = Half life in dog at 0.2 mg/kg, po; type: ADME, organism-based, Canis lupus familiaris; parameters: dose 0.2 mg/kg, route oral; conditions: in vivo; how it was run: as §1
# [7] = Half life in human liver microsomes; type: ADME, Microsome
# Oryctolagus cuniculus = species on record: Oryctolagus cuniculus; assay: Inhibition of thrombus formation in rabbit arteriovenous shunt thrombosis model; type: functional, organism-based
# [8] = Aqueos solubility in saline; type: ADME
# Coagulation factor X [9] = molecular target: T1, Coagulation factor X (Oryctolagus cuniculus, UniProt O19045); assay: Binding affinity to rabbit F10a
# T1 sequence (O19045 whole entry): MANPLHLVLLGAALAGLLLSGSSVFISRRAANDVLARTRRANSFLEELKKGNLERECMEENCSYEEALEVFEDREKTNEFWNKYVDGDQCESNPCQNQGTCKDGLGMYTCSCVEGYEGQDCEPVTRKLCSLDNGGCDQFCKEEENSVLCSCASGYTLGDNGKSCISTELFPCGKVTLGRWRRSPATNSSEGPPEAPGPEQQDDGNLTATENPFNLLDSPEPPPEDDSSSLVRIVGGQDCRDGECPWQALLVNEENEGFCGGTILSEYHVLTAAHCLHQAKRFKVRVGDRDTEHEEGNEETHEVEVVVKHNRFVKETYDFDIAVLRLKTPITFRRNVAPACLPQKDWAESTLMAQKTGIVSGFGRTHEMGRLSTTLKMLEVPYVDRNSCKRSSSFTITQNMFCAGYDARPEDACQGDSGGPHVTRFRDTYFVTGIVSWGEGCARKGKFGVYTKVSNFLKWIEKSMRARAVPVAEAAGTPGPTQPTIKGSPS
# [10] = Protein binding in human serum by equilibrium dialysis; type: ADME, cell-free; conditions: read-out: PB (converted)
# Canis familiaris = assay: as §2; type: ADME, organism-based, Canis lupus familiaris; conditions: in vivo; how it was run: as §1
# Sequence of Coagulation factor X (Homo sapiens, UniProt P00742) (P00742 41-179 limits assumed): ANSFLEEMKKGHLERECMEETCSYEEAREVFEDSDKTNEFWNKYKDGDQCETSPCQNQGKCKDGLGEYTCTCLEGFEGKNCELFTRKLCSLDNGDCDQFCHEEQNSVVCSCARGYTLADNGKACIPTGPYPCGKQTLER
# Sequence of Coagulation factor X (Homo sapiens, UniProt P00742) (P00742 235-488 limits assumed): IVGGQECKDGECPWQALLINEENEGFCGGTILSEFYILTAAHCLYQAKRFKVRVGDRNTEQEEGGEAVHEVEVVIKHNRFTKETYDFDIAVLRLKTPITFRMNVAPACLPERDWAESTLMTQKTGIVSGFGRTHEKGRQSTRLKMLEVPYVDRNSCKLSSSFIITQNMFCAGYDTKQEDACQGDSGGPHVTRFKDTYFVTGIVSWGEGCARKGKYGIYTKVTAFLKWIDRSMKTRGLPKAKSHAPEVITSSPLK
Ki (Coagulation factor X [1]) [nM],Ki (Prothrombin) [nM],Ki (Trypsin) [nM],Vd [3] [L/kg],half-life [6] [h],Compound,clearance [4] [mL/min/kg],further results
0.25,1900,> 3000,–,–,COc1ccc(-n2nc(Cn3cncn3)c3c2C(=O)N(c2ccc(-c4ccccc4CN4CC[C@@H](O)C4)cc2)CC3)cc1,–,–
1.7,11000,> 3000,–,–,COc1ccc(-n2nc(C(=O)N(C)C)c3c2C(=O)N(c2ccc(-c4ccccc4CN4CC[C@@H](O)C4)cc2)CC3)cc1,–,–
0.08,–,–,6.5,3.7,CCN(CC)Cc1ccccc1-c1ccc(N2CCc3c(C(N)=O)nn(-c4ccc(OC)cc4)c3C2=O)cc1,40,Papp [2]: 2.3 ×10⁻⁶ cm/s; bioavailability [5]: 20%
1.1,1000,> 3000,–,–,COc1ccc(-n2nc(Cn3ncnn3)c3c2C(=O)N(c2ccc(-c4ccccc4CN4CC[C@@H](O)C4)cc2)CC3)cc1,–,–
0.47,3300,–,–,–,COc1ccc(-n2nc(C(F)(F)F)c3c2C(=O)N(c2ccc(N4CCCCCC4=O)cc2)CC3)cc1,–,–
0.25,180,> 3000,–,–,COc1ccc(-n2nc(S(C)(=O)=O)c3c2C(=O)N(c2ccc(-c4ccccc4CN4CC[C@@H](O)C4)cc2)CC3)cc1,–,–
3.9,980,> 3000,–,–,CCOC(=O)c1nn(-c2ccc(OC)cc2)c2c1CCN(c1ccc(-c3ccccc3CN3CC[C@@H](O)C3)cc1)C2=O,–,–
0.3,–,–,5.6,3.5,COc1ccc(-n2nc(C(N)=O)c3c2C(=O)N(c2ccc(-c4ccccc4CN4CCCC4)cc2)CC3)cc1,25,Papp [2]: 3.5 ×10⁻⁶ cm/s; bioavailability [5]: 53%
9.6,4600,> 3000,–,–,COc1ccc(-n2nc(NC(=O)OC(C)(C)C)c3c2C(=O)N(c2ccc(-c4ccccc4CN4CC[C@@H](O)C4)cc2)CC3)cc1,–,–
0.36,–,–,1.09,1.8,COc1ccc(-n2nc(C(N)=O)c3c2C(=O)N(c2ccc(-c4ccccc4CN(CCO)CCO)cc2)CC3)cc1,8.33,Papp [2]: 0.9 ×10⁻⁶ cm/s; bioavailability [5]: 15%
180,> 6300,–,–,–,COc1ccc(-n2nc(C(F)(F)F)c3c2C(=O)N(c2ccc(NC(C)=O)cc2)CC3)cc1,–,–
6.7,9400,> 3000,–,–,COc1ccc(-n2nc(N)c3c2C(=O)N(c2ccc(-c4ccccc4CN4CC[C@@H](O)C4)cc2)CC3)cc1,–,–
0.33,100,> 3000,–,–,COc1ccc(-n2nc(C#N)c3c2C(=O)N(c2ccc(-c4ccccc4CN4CC[C@@H](O)C4)cc2)CC3)cc1,–,–
0.18,330,> 3000,–,–,COc1ccc(-n2nc(C(F)(F)F)c3c2C(=O)N(c2ccc(-c4ccccc4CN4CC[C@@H](O)C4)cc2)CC3)cc1,–,–
7.6,> 20000,> 3000,–,–,COc1ccc(-n2nc(C(=O)O)c3c2C(=O)N(c2ccc(-c4ccccc4CN4CC[C@@H](O)C4)cc2)CC3)cc1,–,–
0.63,12000,> 3000,–,–,COc1ccc(-n2nc(-c3nnn[nH]3)c3c2C(=O)N(c2ccc(-c4ccccc4CN4CC[C@@H](O)C4)cc2)CC3)cc1,–,–

Ki (Coagulation factor X [1]) [nM],Ki (Prothrombin) [nM],Ki (Trypsin) [nM],Vd [3] [L/kg],half-life [6] [h],Compound,clearance [4] [mL/min/kg],further results
0.85,970,> 3000,3.7,1.8,COc1ccc(-n2nc(Cn3cnnn3)c3c2C(=O)N(c2ccc(-c4ccccc4CN4CC[C@@H](O)C4)cc2)CC3)cc1,43,Papp [2]: 0.9 ×10⁻⁶ cm/s; bioavailability [5]: 7%
4.8,7000,> 3000,–,–,CNC(=O)c1nn(-c2ccc(OC)cc2)c2c1CCN(c1ccc(-c3ccccc3CN3CC[C@@H](O)C3)cc1)C2=O,–,–
1.7,4800,> 3000,–,–,CNc1nn(-c2ccc(OC)cc2)c2c1CCN(c1ccc(-c3ccccc3CN3CC[C@@H](O)C3)cc1)C2=O,–,–
–,–,–,3.4,5.3,CN(C)Cc1nccn1-c1ccc(NC(=O)c2cc(C(F)(F)F)nn2-c2ccc3onc(N)c3c2)c(F)c1 [RAZAXABAN],–,half-life [7]: 0.633 h; fraction unbound [10]: 0.09; F (Canis familiaris): 84%
0.48,980,> 3000,–,–,COc1ccc(-n2nc(Cn3nccn3)c3c2C(=O)N(c2ccc(-c4ccccc4CN4CC[C@@H](O)C4)cc2)CC3)cc1,–,–
0.23,4400,–,–,–,COc1ccc(-n2nc(C(F)(F)F)c3c2C(=O)N(c2ccc(N4CCCCC4=O)cc2)CC3)cc1,–,–
2,950,> 3000,–,–,COc1ccc(-n2nc(N(C)C(=O)OC(C)(C)C)c3c2C(=O)N(c2ccc(-c4ccccc4CN4CC[C@@H](O)C4)cc2)CC3)cc1,–,–
6,> 13400,–,–,–,COc1ccc(-n2nc(C(F)(F)F)c3c2C(=O)N(c2ccc(N(C)C)cc2)CC3)cc1,–,–
0.97,–,–,–,–,COc1ccc(-n2nc(C(N)=O)c3c2C(=O)N(c2ccc(-c4ccccc4CN)cc2)CC3)cc1,–,Papp [2]: 1.2 ×10⁻⁶ cm/s
610,> 6300,–,–,–,CNc1ccc(N2CCc3c(C(F)(F)F)nn(-c4ccc(OC)cc4)c3C2=O)cc1,–,–
0.61,2520,–,1.7,0.7,COc1ccc(-n2nc(C(N)=O)c3c2C(=O)N(c2ccc(N(C)C(C)=O)cc2)CC3)cc1,46.7,Papp [2]: 2.5 ×10⁻⁶ cm/s; Ki (Coagulation factor X [9]): 2.6 nM; bioavailability [5]: 56%
0.5,> 6300,–,–,–,COc1ccc(-n2nc(C(F)(F)F)c3c2C(=O)N(c2ccc(N(C)C(C)=O)cc2)CC3)cc1,–,–
0.31,1800,> 3000,–,–,COc1ccc(-n2nc(N(C)C)c3c2C(=O)N(c2ccc(-c4ccccc4CN4CC[C@@H](O)C4)cc2)CC3)cc1,–,–
0.67,12000,> 3000,4.9,2.8,COc1ccc(-n2nc(Cn3ccnn3)c3c2C(=O)N(c2ccc(-c4ccccc4CN4CC[C@@H](O)C4)cc2)CC3)cc1,41.2,Papp [2]: 1.6 ×10⁻⁶ cm/s; bioavailability [5]: 24%
2.1,3900,–,–,–,COc1ccc(-n2nc(C(F)(F)F)c3c2C(=O)N(c2ccc(N4CCCCC4)cc2)CC3)cc1,–,–
–,> 6300,–,–,–,COc1ccc(-n2nc(C(F)(F)F)c3c2C(=O)N(c2ccc(N)cc2)CC3)cc1,–,–

Compound,Ki (Coagulation factor X [1]) [nM],Ki (Prothrombin) [nM],Ki (Trypsin) [nM],Vd [3] [L/kg],half-life [6] [h],clearance [4] [mL/min/kg],further results
CNCc1ccccc1-c1ccc(N2CCc3c(C(N)=O)nn(-c4ccc(OC)cc4)c3C2=O)cc1,0.14,–,–,7.4,7.3,21.7,Papp [2]: 1.7 ×10⁻⁶ cm/s; half-life [7]: > 1.67 h; bioavailability [5]: 56%; IC50 (Oryctolagus cuniculus): 445 nM
COc1ccc(-n2nc(C(N)=O)c3c2C(=O)N(c2ccc(N4CCCCC4=O)cc2)CC3)cc1 [APIXABAN],–,–,–,0.2,5.8,0.333,solubility [8]: 50 µg/mL; Ki (Coagulation factor X [9]): 0.17 nM; bioavailability [5]: 58%; IC50 (Oryctolagus cuniculus): 329 nM
COc1ccc(-n2nc(C(N)=O)c3c2C(=O)N(c2ccc(-c4ccccc4CN4CCC(O)CC4)cc2)CC3)cc1,0.29,–,–,0.99,4.3,1.67,Papp [2]: 4.9 ×10⁻⁶ cm/s; bioavailability [5]: 55%; IC50 (Oryctolagus cuniculus): 180 nM
Nc1noc2ccc(-n3nc(C(F)(F)F)c4c3C(=O)N(c3ccc(-c5ccccc5CN5CC[C@@H](O)C5)cc3)CC4)cc12,–,–,–,1.6,5.1,5.83,half-life [7]: 0.7 h; fraction unbound [10]: 0.03; IC50 (Oryctolagus cuniculus): 140 nM
COc1ccc(-n2nc(C(N)=O)c3c2C(=O)N(c2ccc(-c4ccccc4CN(C)C)cc2)CC3)cc1,0.24,–,–,6.1,3.6,33.3,Papp [2]: 2.3 ×10⁻⁶ cm/s; bioavailability [5]: 56%; IC50 (Oryctolagus cuniculus): 175 nM
COc1ccc(-n2nc(C(N)=O)c3c2C(=O)N(c2ccc(-c4ccccc4CN4CC[C@@H](O)C4)cc2)CC3)cc1,0.07,140,> 3000,1.6,5.6,5.33,Papp [2]: 2.3 ×10⁻⁶ cm/s; bioavailability [5]: 100%; IC50 (Oryctolagus cuniculus): 120 nM
